Here are results for 41 compounds from ChEMBL document CHEMBL2146363, “Allylic thiocyanates as a new class of antitubercular agents” (Bioorg Med Chem Lett, 2012).

Converted amounts (≈) assume the structure as drawn.

In assay [1] the test system is Mycobacterium tuberculosis. Nature of the assay: Antitubercular activity against Mycobacterium tuberculosis H37Rv in GAS medium after 4 days by microplate alamar blue assay. The format is functional. The conditions noted are these: 96 h. The method in brief:
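Replicating M. tuberculosis H37Rv grown in GAS (glycerol–alanine–salts) medium. MIC determined by microplate Alamar Blue assay (MABA).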
In general terms: Alamar Blue is a resazurin reagent that responds to reducing activity.

Assay [2] deals with Mycobacterium tuberculosis. In words: Antitubercular activity against Mycobacterium tuberculosis H37Rv in 7H12 medium after 4 days by microplate alamar blue assay. The format is functional. To be noted: 96 h. The method in brief:
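Replicating M. tuberculosis H37Rv tested in Middlebrook 7H12 medium, which lacks glycerol and uses palmitic acid as carbon source. MIC read by microplate Alamar Blue assay (MABA).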

In assay [3] the test system is Mycobacterium tuberculosis. In words: Antitubercular activity against Mycobacterium tuberculosis H37Rv in 7H12 medium incubated for 10 days in anaerobic condition followed by incubation for 48 hrs in aerobic condition by low oxygen recovery assay. The assay is classed as functional. In outline: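 Non-replicating M. tuberculosis H37Rv tested in 7H12 medium (palmitic acid carbon source, no glycerol) under low-oxygen conditions by the low-oxygen-recovery assay (LORA), which models persistence or latency. Read-out is MIC.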

Assay [4] relates to Vero. In words: Cytotoxicity against african green monkey Vero cells after 72 hrs by MTS assay. The assay is classed as cell-based. The conditions noted are these: Chlorocebus sabaeus. In outline: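 African green monkey kidney VERO cell line; toxicity read as half-maximal inhibitory concentration (IC50). Each reported value is the average of three individual measurements, rounded to the nearest dilution.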
For orientation: Formazan colour is commonly taken as a measure of viable cells.

Assay [5] can be described thus: Selectivity ratio of IC50 for african green monkey Vero cells to MIC for Mycobacterium tuberculosis H37Rv in GAS medium. The format is functional.

A word on the MIC: it is the least concentration at which growth counts as inhibited. In assay [1], `COC(=O)/C(=C/c1ccccc1)CSC(=N)Nc1ccccc1` came in with an MIC of 16 µM (≈ 5.22 µg/mL).
The IC50 is the concentration needed to halve the response being measured. Turning to `COC(=O)/C(=C/c1ccc([N+](=O)[O-])cc1)CN=[N+]=[N-]`, the MIC in assay [2] is greater than 32 µM; in assay [1], 4 µM (≈ 1.05 µg/mL); in assay [3], 16 µM (≈ 4.2 µg/mL). In assay [4], this compound displayed an IC50 greater than 64 µM.
In the case of `COC(=O)/C(=C/c1ccccc1[N+](=O)[O-])CN=[N+]=[N-]`, in assay [1], the MIC was 64 µM (≈ 16.8 µg/mL).
The same measure, in the same setting: to `COC(=O)/C(=C/C=C/c1ccccc1)CN=[N+]=[N-]` belongs 64 µM (≈ 15.6 µg/mL).
In assay [1], `COC(=O)/C(=C/c1ccc2c(c1)OCO2)CN=[N+]=[N-]` came in with an MIC of 64 µM (≈ 16.7 µg/mL).
On the same count and under the same terms, to `COC(=O)/C(=C/c1ccc(OC)cc1)CN=[N+]=[N-]` belongs greater than 128 µM.
In assay [1], `COC(=O)/C(=C/c1ccccc1)CN=[N+]=[N-]` returned an MIC greater than 128 µM.
For `COC(=O)/C(=C/c1ccc2ccccc2c1)CN=[N+]=[N-]`, the MIC in assay [1] was greater than 128 µM.
Turning to `COC(=O)/C(=C/c1ccc(Cl)cc1)CN=[N+]=[N-]`, the MIC in assay [1] was greater than 128 µM.
The same measure, in the same setting: to `COC(=O)/C(=C/c1ccccc1Cl)CN=[N+]=[N-]` belongs greater than 128 µM.
Regarding `COC(=O)/C(=C/c1ccc(Cl)cc1Cl)CN=[N+]=[N-]`, the MIC in assay [1] was greater than 128 µM.
Still for that read-out and setting: to `COC(=O)/C(=C/c1ccc([N+](=O)[O-])cc1)CSC#N` belongs greater than 128 µM; to `COC(=O)/C(=C/c1ccccc1[N+](=O)[O-])CSC#N`, 8 µM (≈ 2.23 µg/mL).
Regarding `COC(=O)/C(=C/C=C/c1ccccc1)CSC#N`, in assay [1], the MIC is greater than 128 µM.
In assay [1], `COC(=O)/C(=C/c1ccc2c(c1)OCO2)CSC#N` gave an MIC greater than 128 µM.
Same read-out and setting: to `COC(=O)/C(=C/c1ccc(OC)cc1)CSC#N` belongs 16 µM (≈ 4.21 µg/mL); to `COC(=O)/C(=C/c1ccc(OC)c(OC)c1)CSC#N`, 16 µM (≈ 4.69 µg/mL).
As for `COC(=O)/C(=C/c1ccccc1)CSC#N`, in assay [1], inhibition of growth (MIC) required 1 µM (≈ 0.233 µg/mL).
For `COC(=O)/C(=C/c1ccc2ccccc2c1)CSC#N`, the Selectivity ratio in assay [5] is on record as greater than 100. Moreover, the MIC in assay [2] was determined as 32 µM (≈ 9.07 µg/mL); in assay [1], 0.25 µM (≈ 0.0708 µg/mL); in assay [3], 16 µM (≈ 4.53 µg/mL). This compound had an IC50 in assay [4] of 32 µM.
Take `COC(=O)/C(=C/c1ccc(C)cc1)CSC#N`: the MIC stood at 8 µM (≈ 1.98 µg/mL) in assay [2], 0.5 µM (≈ 0.124 µg/mL) in assay [1] and 16 µM (≈ 3.96 µg/mL) in assay [3]. In assay [4], this compound came in with an IC50 of 32 µM.
On the same counts, the results for `COC(=O)/C(=C/c1ccc(Cl)cc1)CSC#N` are 8 µM (≈ 2.14 µg/mL), 0.25 µM (≈ 0.0669 µg/mL), 8 µM (≈ 2.14 µg/mL) and 16 µM.
Regarding `COC(=O)/C(=C/c1ccccc1Cl)CSC#N`, in assay [1], the MIC was greater than 128 µM.
Same read-out and setting: to `COC(=O)/C(=C/c1ccc(Cl)cc1Cl)CSC#N` belongs greater than 128 µM.
With `COC(=O)/C(=C/c1ccccc1Br)CSC#N`, the Selectivity ratio in assay [5] was greater than 100. Also, the MIC in assay [2] worked out at 8 µM (≈ 2.5 µg/mL); in assay [1] it was 0.25 µM (≈ 0.078 µg/mL); in assay [3], 4 µM (≈ 1.25 µg/mL). Besides, the IC50 in assay [4] turned out to be 32 µM.
On the same counts, the results for `COC(=O)/C(=C/c1ccc(Br)cc1)CSC#N` are greater than 100, 16 µM (≈ 5 µg/mL), 0.25 µM (≈ 0.078 µg/mL), 16 µM (≈ 5 µg/mL) and 32 µM.
For the compound `COC(=O)/C(=C/c1ccc(F)cc1)CSC#N`, the MIC was determined as 16 µM (≈ 4.02 µg/mL) in assay [2], 0.5 µM (≈ 0.126 µg/mL) in assay [1] and 16 µM (≈ 4.02 µg/mL) in assay [3]. This compound also displayed an IC50 in assay [4] of 32 µM.
As for `COC(=O)/C(=C/c1ccc([N+](=O)[O-])cc1)CSC(=N)N`, the MIC was 64 µM (≈ 18.9 µg/mL) in assay [2] and 8 µM (≈ 2.36 µg/mL) in assay [1].
Consider `COC(=O)/C(=C/c1ccc2c(c1)OCO2)CSC(=N)N`, for which the MIC in assay [1] is greater than 128 µM.
Still for that read-out and setting: to `COC(=O)/C(=C/c1ccc(OC)cc1)CSC(=N)N` belongs 32 µM (≈ 8.97 µg/mL).
On the same count and under the same terms, to `COC(=O)/C(=C/c1ccccc1)CSC(=N)N` belongs 64 µM (≈ 16 µg/mL).
As to `COC(=O)/C(=C/c1ccccc1Cl)CSC(=N)N`, the MIC in assay [1] is greater than 128 µM.
On to `COC(=O)/C(=C/c1ccc([N+](=O)[O-])cc1)CSC(=N)Nc1ccccc1`, for which the MIC in assay [2] was greater than 32 µM; in assay [1] it was 4 µM (≈ 1.49 µg/mL); in assay [3] it was greater than 64 µM. The same compound came in with an IC50 in assay [4] greater than 64 µM.
`COC(=O)/C(=C/c1cccc([N+](=O)[O-])c1)CSC(=N)Nc1ccccc1` had an MIC in assay [1] of 16 µM (≈ 5.94 µg/mL).
Take `COC(=O)/C(=C/c1ccccc1[N+](=O)[O-])CSC(=N)Nc1ccccc1`: it took 16 µM (≈ 5.94 µg/mL) to inhibit growth in assay [1] (MIC).
For `COC(=O)/C(=C/c1ccc2c(c1)OCO2)CSC(=N)Nc1ccccc1`, in assay [1], inhibition of growth (MIC) required 16 µM (≈ 5.93 µg/mL).
On to `COC(=O)/C(=C/c1ccc(OC)cc1)CSC(=N)Nc1ccccc1`, for which 16 µM (≈ 5.7 µg/mL) was the least that counted as inhibitory in assay [1] (MIC).
Same read-out and setting: to `COC(=O)/C(=C/c1ccc(C)cc1)CSC(=N)Nc1ccccc1` belongs 16 µM (≈ 5.45 µg/mL); to `COC(=O)/C(=C/c1ccc(Cl)cc1)CSC(=N)Nc1ccccc1`, 8 µM (≈ 2.89 µg/mL).
On the same count and under the same terms, to `COC(=O)/C(=C/c1ccc(F)cc1)CSC(=N)Nc1ccccc1` belongs 8 µM (≈ 2.76 µg/mL); to `COC(=O)/C(=C/c1ccccc1)CS/C(=N\C(C)=O)NC(C)=O`, 32 µM (≈ 10.7 µg/mL); to `COC(=O)/C(=C/c1ccccc1Cl)CS/C(=N\C(C)=O)NC(C)=O`, 32 µM (≈ 11.8 µg/mL).
